Measurements taken from ChEMBL document CHEMBL1129335, “Synthesis and structure-activity relationships of 2-substituted D-tryptophan-containing peptidic endothelin receptor antagonists: importance of the C-2 substituent of the D-tryptophan residue for endothelin A and B receptor subtype selectivity” (J Med Chem, 1996).

Columns and labels:
[1] = molecular target: T1, Endothelin-1 receptor (Sus scrofa, UniProt Q29010); experiment: Binding affinity towards endothelin A receptor in porcine aortic smooth muscle membranes.
T1 sequence (Q29010 whole entry): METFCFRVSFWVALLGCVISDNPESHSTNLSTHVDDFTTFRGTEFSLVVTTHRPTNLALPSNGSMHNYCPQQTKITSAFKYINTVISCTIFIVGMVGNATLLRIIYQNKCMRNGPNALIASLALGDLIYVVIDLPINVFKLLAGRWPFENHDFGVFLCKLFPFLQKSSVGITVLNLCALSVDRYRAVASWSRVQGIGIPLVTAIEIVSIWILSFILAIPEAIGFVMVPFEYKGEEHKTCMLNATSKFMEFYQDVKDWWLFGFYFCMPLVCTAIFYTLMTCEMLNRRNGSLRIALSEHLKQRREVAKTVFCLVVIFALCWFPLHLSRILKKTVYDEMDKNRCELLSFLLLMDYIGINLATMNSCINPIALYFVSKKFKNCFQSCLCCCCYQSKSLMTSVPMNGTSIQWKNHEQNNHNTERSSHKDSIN
Summary of the method: (§1)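 Competitive binding in porcine membranes: aortic smooth muscle for ETA and cerebellum for ETB, run by a previously reported method. Variation was generally within 10%.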

[2] = molecular target: T2, Endothelin receptor type B (Sus scrofa, UniProt P35463); experiment: Binding affinity towards endothelin B receptor in porcine cerebellum membranes; format: cell membranes, Membrane; summary of the method: as §1
T2 sequence (P35463 whole entry): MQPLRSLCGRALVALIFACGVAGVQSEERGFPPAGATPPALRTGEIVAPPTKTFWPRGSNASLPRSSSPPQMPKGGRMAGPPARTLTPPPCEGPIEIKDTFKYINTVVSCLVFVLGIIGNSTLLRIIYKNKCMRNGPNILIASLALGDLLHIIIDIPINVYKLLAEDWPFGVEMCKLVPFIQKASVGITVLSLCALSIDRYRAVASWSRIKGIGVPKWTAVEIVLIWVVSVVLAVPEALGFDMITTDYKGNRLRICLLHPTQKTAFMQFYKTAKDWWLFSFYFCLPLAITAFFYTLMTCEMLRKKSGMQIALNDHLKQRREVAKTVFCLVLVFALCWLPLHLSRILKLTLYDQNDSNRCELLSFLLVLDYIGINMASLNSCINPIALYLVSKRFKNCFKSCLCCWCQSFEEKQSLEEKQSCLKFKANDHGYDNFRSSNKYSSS

[3] = molecular target: T3, Endothelin receptor type B (Homo sapiens, UniProt P24530); experiment: Binding affinity towards Endothelin B receptor in human girardi heart cell membranes
T3 sequence (P24530 whole entry): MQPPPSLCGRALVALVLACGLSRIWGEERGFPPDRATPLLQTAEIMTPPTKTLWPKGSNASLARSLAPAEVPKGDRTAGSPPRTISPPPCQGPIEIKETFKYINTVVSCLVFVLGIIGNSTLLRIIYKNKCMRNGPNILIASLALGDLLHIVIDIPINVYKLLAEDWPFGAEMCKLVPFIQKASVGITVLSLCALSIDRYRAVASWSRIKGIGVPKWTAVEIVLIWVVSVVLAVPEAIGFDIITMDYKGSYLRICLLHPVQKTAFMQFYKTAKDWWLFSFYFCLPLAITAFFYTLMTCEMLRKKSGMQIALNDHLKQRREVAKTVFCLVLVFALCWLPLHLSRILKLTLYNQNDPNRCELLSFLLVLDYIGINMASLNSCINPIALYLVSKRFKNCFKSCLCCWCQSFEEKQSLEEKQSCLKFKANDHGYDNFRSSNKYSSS
Summary of the method: (§2)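 Membrane binding assay on human receptors. ETA came from the neuroblastoma-derived line SK-N-MC and ETB from Girardi heart cells. Inhibition was expressed as IC50.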

[4] = Ability to antagonize ET-A mediated vasoconstrictor activity in isolated porcine coronary arteries; format: functional; details: read-out: pA2 (converted)
Summary of the method: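 Isolated porcine coronary artery rings were contracted with ET-1, an ETA-mediated response, following a reported method. Antagonism was quantified as a pA2 value.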

[5] = molecular target: T4, Endothelin-1 receptor (Homo sapiens, UniProt P25101); experiment: Binding affinity towards Endothelin A receptor in human neuroblastoma-derived cell line SK-N-MC membranes; format: cell-based; summary of the method: as §2
T4 sequence (P25101 whole entry): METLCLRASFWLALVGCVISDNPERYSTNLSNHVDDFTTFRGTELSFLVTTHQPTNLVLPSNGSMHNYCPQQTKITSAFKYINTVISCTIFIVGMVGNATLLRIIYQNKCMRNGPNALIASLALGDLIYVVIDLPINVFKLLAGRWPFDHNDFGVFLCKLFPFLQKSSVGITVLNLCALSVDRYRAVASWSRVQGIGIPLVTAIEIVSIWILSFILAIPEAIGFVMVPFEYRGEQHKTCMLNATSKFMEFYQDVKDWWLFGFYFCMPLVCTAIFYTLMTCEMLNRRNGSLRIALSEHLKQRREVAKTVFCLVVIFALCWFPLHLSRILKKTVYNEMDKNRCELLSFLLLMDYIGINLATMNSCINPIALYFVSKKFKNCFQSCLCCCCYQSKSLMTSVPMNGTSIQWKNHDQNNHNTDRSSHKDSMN

[6] = Ability to antagonize ET-1 mediated constriction in rabbit pulmonary arteries; format: functional, Oryctolagus cuniculus

| IC50 [1] | IC50 [2] | Structure (SMILES) | also measured |
| --- | --- | --- | --- |
| 110 nM | 1900 nM | CCCCCC[C@@H](NC(=O)[C@@H](Cc1c(Br)[nH]c2ccccc12)NC(=O)C(CC(C)C)NC(=O)N1[C@H](C)CCC[C@@H]1C)C(=O)O (stereo not given in full) |  |
| 2.2 nM | 4.5 nM | CSCCC(NC(=O)[C@@H](Cc1c(Br)[nH]c2ccccc12)NC(=O)C(CC(C)C)NC(=O)N1[C@H](C)CCC[C@@H]1C)C(=O)O (stereo not given in full) |  |
| 8 nM | 13 nM | CSCCC(NC(=O)[C@@H](Cc1c(C)[nH]c2ccccc12)NC(=O)C(CC(C)C)NC(=O)N1[C@H](C)CCC[C@@H]1C)C(=O)O (stereo not given in full) |  |
| 9.2 nM | 2.1 nM | CCCC(NC(=O)[C@@H](Cc1c(Br)[nH]c2ccccc12)NC(=O)C(CC(C)C)NC(=O)N1[C@H](C)CCC[C@@H]1C)C(=O)O (stereo not given in full) |  |
| 470 nM | 1.6 nM | CCCCC(NC(=O)[C@@H](Cc1c(C#N)[nH]c2ccccc12)NC(=O)C(CC(C)C)NC(=O)N1[C@H](C)CCC[C@@H]1C)C(=O)O (stereo not given in full) |  |
| 21 nM | 14 nM | CC(C)CC(NC(=O)[C@@H](Cc1c(Br)[nH]c2ccccc12)NC(=O)C(CC(C)C)NC(=O)N1[C@H](C)CCC[C@@H]1C)C(=O)O (stereo not given in full) |  |
| 180 nM | 5 nM | CCCCC(NC(=O)[C@@H](Cc1c(CC)[nH]c2ccccc12)NC(=O)C(CC(C)C)NC(=O)N1[C@H](C)CCC[C@@H]1C)C(=O)O (stereo not given in full) |  |
| 15 nM | 5.6 nM | CCCCC(NC(=O)[C@@H](Cc1c(Cl)[nH]c2ccccc12)NC(=O)C(CC(C)C)NC(=O)N1[C@H](C)CCC[C@@H]1C)C(=O)O (stereo not given in full) |  |
| 5.6 nM | 2.5 nM | CCCCC(NC(=O)[C@@H](Cc1c(Br)[nH]c2ccccc12)NC(=O)C(CC(C)C)NC(=O)N1[C@H](C)CCC[C@@H]1C)C(=O)O (stereo not given in full) |  |
| 2.4 nM | 1.9 nM | CCCSCC(NC(=O)[C@@H](Cc1c(Br)[nH]c2ccccc12)NC(=O)C(CC(C)C)NC(=O)N1[C@H](C)CCC[C@@H]1C)C(=O)O (stereo not given in full) |  |
| 9.6 nM | 13 nM | CCCCC(NC(=O)[C@@H](Cc1c(C)[nH]c2ccccc12)NC(=O)C(CC(C)C)NC(=O)N1[C@H](C)CCC[C@@H]1C)C(=O)O (stereo not given in full) |  |
| 9.8 nM | 4.2 nM | C=CCC(NC(=O)[C@@H](Cc1c(Br)[nH]c2ccccc12)NC(=O)C(CC(C)C)NC(=O)N1[C@H](C)CCC[C@@H]1C)C(=O)O (stereo not given in full) |  |

Second part, the compound before the results:

| Structure (SMILES) | IC50 [1] | IC50 [2] | also measured |
| --- | --- | --- | --- |
| Cc1[nH]c2ccccc2c1C[C@H]1NC(=O)[C@H](CC(C)C)NC(=O)[C@@H](C(C)C)NC(=O)[C@@H]2CCCN2C(=O)[C@@H](CC(=O)O)NC1=O | 51 nM | 870 nM |  |
| O=C(O)C[C@H]1NC(=O)[C@@H](Cc2c(Br)[nH]c3ccccc23)NC(=O)[C@H](C2CC2)NC(=O)[C@@H](C2CCCC2)NC(=O)[C@@H]2CCCN2C1=O | 4.9 nM | 15 nM | IC50 ([3]; heart): 29 nM; Kb [4]: 31.6 nM; IC50 ([5]; sk-n-mc): 8.6 nM; pA2 [6]: 5.7 |
| Cc1[nH]c2ccccc2c1C[C@H]1NC(=O)[C@H](C2CC2)NC(=O)[C@@H](C(C)C)NC(=O)[C@@H]2CCCN2C(=O)[C@@H](CC(=O)O)NC1=O | 8.1 nM | 270 nM |  |
| Cc1[nH]c2ccccc2c1C[C@H]1NC(=O)[C@H](C2CC2)NC(=O)[C@@H](C2CCCC2)NC(=O)[C@@H]2CCCN2C(=O)[C@@H](CC(=O)O)NC1=O | 1.8 nM | 59 nM | IC50 ([3]; heart): 130 nM; IC50 ([5]; sk-n-mc): 2.9 nM |
| CCCCC(NC(=O)[C@@H](Cc1c(Cl)[nH]c2ccccc12)NC(=O)C(NC(=O)N1[C@H](C)CCC[C@@H]1C)C(C)CC)C(=O)O (stereo not given in full) | 51 nM | 4.6 nM |  |
| CC(C)CC(NC(=O)N1[C@H](C)CCC[C@@H]1C)C(=O)N[C@H](Cc1c(Br)[nH]c2ccccc12)C(=O)NC(Cc1cnc[nH]1)C(=O)O (stereo not given in full) | 3.8 nM | 76 nM |  |
| CCCCC(NC(=O)[C@@H](Cc1c(Cl)[nH]c2ccccc12)NC(=O)C(NC(=O)N1[C@H](C)CCC[C@@H]1C)C(C)C)C(=O)O (stereo not given in full) | 33 nM | 4.6 nM |  |
| CCCCC(NC(=O)[C@@H](Cc1c(Cl)[nH]c2ccccc12)NC(=O)C(CCCC)NC(=O)N1[C@H](C)CCC[C@@H]1C)C(=O)O (stereo not given in full) | 9 nM | 6.1 nM |  |
| CCCC(NC(=O)[C@@H](Cc1c(C#N)[nH]c2ccccc12)NC(=O)C(NC(=O)N1[C@H](C)CCC[C@@H]1C)C(C)C)C(=O)O (stereo not given in full) | 3000 nM | 5.6 nM |  |
| CCCCC(NC(=O)[C@@H](Cc1c(Cl)[nH]c2ccccc12)NC(=O)C(NC(=O)N1[C@H](C)CCC[C@@H]1C)C1CC1)C(=O)O (stereo not given in full) | 9.3 nM | 1.3 nM |  |
| CSCCC(NC(=O)[C@@H](Cc1c(C)[nH]c2ccccc12)NC(=O)C(NC(=O)N1[C@H](C)CCC[C@@H]1C)C1CC1)C(=O)O (stereo not given in full) | 1 nM | 2.9 nM | IC50 [3]: 4 nM; IC50 [5]: 3 nM |
| CCCCC(NC(=O)[C@@H](Cc1c(Br)[nH]c2ccccc12)NC(=O)C(CC(C)C)NC(=O)N1CCCCC1)C(=O)O (stereo not given in full) | 26 nM | 110 nM |  |
| Cc1[nH]c2ccccc2c1C[C@@H](NC(=O)C(CC(C)C)NC(=O)N1[C@H](C)CCC[C@@H]1C)C(=O)NC(Cc1c[nH]cn1)C(=O)O (stereo not given in full) | 2.8 nM | 99 nM |  |
| CCCCC(NC(=O)[C@@H](Cc1c(Br)[nH]c2ccccc12)NC(=O)C(CC(C)C)NC(=O)N1CCCCC1C)C(=O)O (stereo not given in full) | 8.1 nM | 34 nM |  |
| Cc1[nH]c2ccccc2c1C[C@@H](NC(=O)C(NC(=O)N1[C@H](C)CCC[C@@H]1C)C1CC1)C(=O)NC(Cc1c[nH]cn1)C(=O)O (stereo not given in full) | 4.8 nM | 170 nM |  |
| CCCCC(NC(=O)[C@@H](Cc1c(Cl)[nH]c2ccccc12)NC(=O)C(CC1CC1)NC(=O)N1[C@H](C)CCC[C@@H]1C)C(=O)O (stereo not given in full) | 14 nM | 6.2 nM |  |
| CCCCC(NC(=O)[C@@H](Cc1c(Cl)[nH]c2ccccc12)NC(=O)C(NC(=O)N1[C@H](C)CCC[C@@H]1C)C1CCCC1)C(=O)O (stereo not given in full) | 46 nM | 2.7 nM |  |
| CC(C)CC(NC(=O)N1[C@H](C)CCC[C@@H]1C)C(=O)N[C@H](Cc1c(Br)[nH]c2ccccc12)C(=O)NC(Cc1c[nH]c2ccccc12)C(=O)O (stereo not given in full) | 6.7 nM | 1100 nM |  |
| CCCCC(NC(=O)[C@@H](Cc1c(Br)[nH]c2ccccc12)NC(=O)C(CC(C)C)NC(=O)N1CCCC1)C(=O)O (stereo not given in full) | 160 nM | 2700 nM |  |
| CCCCC(NC(=O)[C@@H](Cc1c(Br)[nH]c2ccccc12)NC(=O)C(CC(C)C)NC(=O)N1CCCCCC1)C(=O)O (stereo not given in full) | 9.1 nM | 28 nM |  |
| CCCCC(NC(=O)[C@@H](Cc1c(C)[nH]c2ccccc12)NC(=O)C(NC(=O)N1[C@H](C)CCC[C@@H]1C)C1CC1)C(=O)O (stereo not given in full) | 5.7 nM | 2.9 nM |  |
| CCCCC(NC(=O)[C@@H](Cc1c(Br)[nH]c2ccccc12)NC(=O)C(CC(C)C)NC(=O)N1CCCCCCC1)C(=O)O (stereo not given in full) | 27 nM | 26 nM |  |
| CCCCC(NC(=O)[C@@H](Cc1c(C#N)[nH]c2ccccc12)NC(=O)C(NC(=O)N1[C@H](C)CCC[C@@H]1C)C(C)C(C)C)C(=O)O (stereo not given in full) | 810 nM | 7.1 nM |  |
| CCCCC(NC(=O)[C@@H](Cc1c(Cl)[nH]c2ccccc12)NC(=O)C(CCC)NC(=O)N1[C@H](C)CCC[C@@H]1C)C(=O)O (stereo not given in full) | 20 nM | 7.9 nM |  |
